Shown are actives, neighbours in structure and some others; about 3.6% of the full set was active somewhere.
pPAFAH FP inh: inhibitors of human plasma PAF acetylhydrolase (pPAFAH). Q13093. recombinant pPAFAH, FP-rhodamine probe fluorescence polarization. inhibition, % at 3.39 µM. actives 1.5% (n = 330,000). AID 463082;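 active = inhibition above the mean inhibition across the screen plus 3 SD, cut at about 25% in these data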;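 note: inhibitors block binding of the rhodamine activity-based probe so polarization drops; 0% = enzyme with DMSO and 100% = wells lacking pPAFAH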
Target sequence (Q13093 whole entry, looked up): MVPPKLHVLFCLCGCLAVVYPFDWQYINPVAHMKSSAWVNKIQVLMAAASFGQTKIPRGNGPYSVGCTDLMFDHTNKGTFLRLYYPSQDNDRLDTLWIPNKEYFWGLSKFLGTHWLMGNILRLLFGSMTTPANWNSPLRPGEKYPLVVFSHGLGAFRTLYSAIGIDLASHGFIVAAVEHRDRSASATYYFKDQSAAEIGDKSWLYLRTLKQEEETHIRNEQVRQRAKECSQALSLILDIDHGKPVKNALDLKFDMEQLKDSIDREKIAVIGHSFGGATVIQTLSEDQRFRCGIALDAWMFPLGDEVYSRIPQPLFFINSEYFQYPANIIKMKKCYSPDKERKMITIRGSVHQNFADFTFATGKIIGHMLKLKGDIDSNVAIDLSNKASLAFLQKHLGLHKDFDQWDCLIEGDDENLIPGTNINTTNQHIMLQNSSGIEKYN
VIM-2 inh: inhibitors of Pseudomonas aeruginosa VIM-2 metallo-beta-lactamase; purified VIM-2, nitrocefin hydrolysis, epi-absorbance fluorescence; inhibition, % at 5.6 µM; actives 0.89% (n = 290,000); AID 1527;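 active = inhibition above the mean of all tested compounds plus 3 SD, cutoff set per screening run, cut at about 7.5% in these data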;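 note: red hydrolysis product quenches plate fluorescence so inhibitors raise well fluorescence; 0% = enzyme with DMSO and 100% = DMSO without enzyme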
PAFAH2 inh: PAFAH2 (human) inhibition | Q99487 | recombinant PAFAH2, FP-rhodamine activity probe, fluorescence polarization | inhibition, % at 3.39 µM | actives 0.99% (n = 340,000);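 active = inhibition above the mean over all tested compounds plus 3 SD, cut at about 30% in these data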;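 note: inhibitors block probe labeling of enzyme so polarization drops; 0% = enzyme with DMSO and 100% = wells lacking PAFAH2 protein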
PAFAH1B2 inh: inhibitors of human PAFAH1B2; P68402; recombinant PAFAH1B2, FP-rhodamine activity probe, fluorescence polarization; inhibition, % at 3.39 µM; actives 1.2% (n = 340,000); AID 492953;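 active = inhibition above the mean of all tested compounds plus 3 SD, cut at about 24% in these data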;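 note: 0% = enzyme with DMSO and 100% = wells lacking PAFAH1B2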
IMP-1 inhibitor: blocks Pseudomonas aeruginosa IMP-1 metallo-beta-lactamase; purified IMP-1, nitrocefin hydrolysis, epi-absorbance fluorescence; inhibition, % at 5.6 µM; actives 0.45% (n = 290,000); AID 1556;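 active = inhibition above the mean plus 3 SD of all compounds in the same screening run, cut at about 4.5% in these data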;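 note: 0% = IMP-1 with DMSO and 100% = DMSO wells lacking enzyme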
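System: Purified IMP-1 | Read-out basis: Percent enzyme inhibition | Controls: IMP-1 with DMSO as 0%, enzyme-free DMSO as 100% | Replicates: One well per compound | Doses: 5.6 µM nominal single concentration | Detection: Epi-absorbance fluorescence, 480 nm excitation, 530 nm emission | Incubation: 25 °C, 15 min preincubation, 25 min reaction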
PAFAH1B3 inh: blocks human PAF acetylhydrolase 1B catalytic subunit 3 | Q15102 | recombinant PAFAH1B3, FP-rhodamine probe, fluorescence polarization | inhibition, % at 3.39 µM | actives 0.28% (n = 340,000) | AID 492972;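 active = inhibition above the screen-wide average of all tested compounds plus 3 SD, cut at about 25% in these data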;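 note: 0% = enzyme with DMSO only and 100% = wells lacking PAFAH1B3 protein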
Target sequence (Q15102 whole entry, looked up): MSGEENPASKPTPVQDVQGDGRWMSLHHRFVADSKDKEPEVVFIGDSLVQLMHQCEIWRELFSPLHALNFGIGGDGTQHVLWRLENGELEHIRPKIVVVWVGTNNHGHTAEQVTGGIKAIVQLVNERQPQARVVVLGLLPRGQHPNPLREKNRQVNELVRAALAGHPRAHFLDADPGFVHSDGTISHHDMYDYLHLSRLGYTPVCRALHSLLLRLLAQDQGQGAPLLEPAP
* = called active by the depositor.

CC(=O)NC(=S)Nc1ccccc1C(=O)Nc1ccccc1 was read as pPAFAH FP inh -1, VIM-2 inh 0, PAFAH2 inh 3, PAFAH1B2 inh 4, IMP-1 inhibitor 28* and PAFAH1B3 inh 5.
Screening CCN(CC)c1cccc(OC2=NS(=O)(=O)c3ccccc32)c1 returned pPAFAH FP inh 25*, VIM-2 inh 0, PAFAH2 inh 2, PAFAH1B2 inh -1, IMP-1 inhibitor 1 and PAFAH1B3 inh -3.
CC(C)C(=O)Nc1ccc(Oc2ccc3c(c2)C(=O)NC3=O)cc1 was read as pPAFAH FP inh 4, VIM-2 inh 0, PAFAH2 inh -1, PAFAH1B2 inh 0, IMP-1 inhibitor -3 and PAFAH1B3 inh 3.
For N#Cc1ccccc1OCC(=O)OCC(=O)NC1CC1 the results were pPAFAH FP inh 0, PAFAH2 inh -1, PAFAH1B2 inh 8 and PAFAH1B3 inh 0.
Cc1ccc(-c2csc3ncnc(SCc4ccc(C(=O)O)cc4)c23)cc1 was read as pPAFAH FP inh 29*, VIM-2 inh -3 and IMP-1 inhibitor -1.
For CSc1nc2ccc(NS(=O)(=O)c3ccc(CNC(C)=O)cc3)cc2s1 the results were pPAFAH FP inh 32*, PAFAH2 inh -2, PAFAH1B2 inh -3 and PAFAH1B3 inh 0.
O=c1oc2ccccc2c(Nc2cc3ccccc3cc2O)c1[N+](=O)[O-] was read as pPAFAH FP inh 27*, VIM-2 inh 1, PAFAH2 inh 16, PAFAH1B2 inh 4, IMP-1 inhibitor 0 and PAFAH1B3 inh 10.
N#C/C(N=Nc1ccccc1O)=N\Nc1ccccc1O was read as pPAFAH FP inh 20, PAFAH2 inh 41*, PAFAH1B2 inh 36* and PAFAH1B3 inh 50*.
COc1ccc(OC)c(C2=CC(=O)C[C@H](c3ccc4c(c3)OCO4)C2)c1 was read as pPAFAH FP inh 8, PAFAH2 inh 16, PAFAH1B2 inh 7 and PAFAH1B3 inh 4.
`CCOC(=O)C1CCCN(C(=O)/C(=C/c2ccco2)NC(=O)c2ccccc2)C1` (configuration not stated) gave pPAFAH FP inh 1, VIM-2 inh 1, PAFAH2 inh 3, PAFAH1B2 inh 5, IMP-1 inhibitor 5.2* and PAFAH1B3 inh 7.
For COc1ccc(Nc2nc(-c3cccs3)cs2)c(OC)c1 the results were pPAFAH FP inh 9, VIM-2 inh -1, PAFAH2 inh 0, PAFAH1B2 inh 6, IMP-1 inhibitor -2 and PAFAH1B3 inh 8.
O=C(Nc1ncccc1O)c1ccc(Cl)c(S(=O)(=O)N2CCCCC2)c1 was read as pPAFAH FP inh 5, PAFAH2 inh 20, PAFAH1B2 inh 10 and PAFAH1B3 inh 3.
For COc1ccc(S(=O)(=O)N2CCOCC2)cc1NC(=O)CN1C(=O)NC(C)(C2CC2)C1=O (configuration not stated) the results were pPAFAH FP inh -1, PAFAH2 inh 8, PAFAH1B2 inh 0 and PAFAH1B3 inh 8.
CCC(C)c1ccc(C2C3=C(Nc4nc(N)[nH]c(=O)c42)c2ccccc2C3=O)cc1 (configuration not stated) was read as pPAFAH FP inh 25*, VIM-2 inh -4, PAFAH2 inh -2, PAFAH1B2 inh -2, IMP-1 inhibitor -2 and PAFAH1B3 inh -1.
`Cn1c(=O)cc(SCC(=O)N2CCN(c3ccccc3)CC2)c2ccccc21` gave pPAFAH FP inh 13, VIM-2 inh -1, PAFAH2 inh 0, PAFAH1B2 inh 6, IMP-1 inhibitor -2 and PAFAH1B3 inh -2.
For O=C(CN1C(=O)C2CCCCC2C1=O)Nc1nc(-c2ccccn2)cs1 (configuration not stated) the results were pPAFAH FP inh 0, VIM-2 inh -5, PAFAH2 inh 0, PAFAH1B2 inh 1, IMP-1 inhibitor -3 and PAFAH1B3 inh 1.
Cc1ccc2oc(C(=O)N(C)Cc3ccc(C)o3)c(C)c2c1 was read as pPAFAH FP inh 6, VIM-2 inh -1, PAFAH2 inh -2, PAFAH1B2 inh 5, IMP-1 inhibitor 0 and PAFAH1B3 inh 8.
For COc1ccc(C(=O)NCCS(=O)(=O)NC(C)c2ccccc2)cc1 (configuration not stated) the results were pPAFAH FP inh 0, PAFAH2 inh -6, PAFAH1B2 inh 5 and PAFAH1B3 inh 7.
`CCCCn1c(N)c(N(CCOC)C(=O)c2ccc(N3C(=O)c4ccccc4C3=O)cc2)c(=O)[nH]c1=O` gave PAFAH2 inh -5, PAFAH1B2 inh 2 and PAFAH1B3 inh 3.
`Cc1cccc(NC(=O)C2CCCN(S(=O)(=O)c3ccc4[nH]c(=O)ccc4c3)C2)n1` (configuration not stated) gave pPAFAH FP inh 2, VIM-2 inh -4, PAFAH2 inh -6, PAFAH1B2 inh 1, IMP-1 inhibitor -3 and PAFAH1B3 inh 7.
For Cc1ccc(NCC(=O)N/N=C\C(Br)=C\c2ccccc2)cc1 the results were pPAFAH FP inh 27*, VIM-2 inh -1, PAFAH2 inh -8, PAFAH1B2 inh 7, IMP-1 inhibitor -3 and PAFAH1B3 inh 14.
Screening COc1cc(/C=C(\C#N)C(=O)NCCc2ccccc2)cc(OC)c1O returned pPAFAH FP inh 2, VIM-2 inh -3, PAFAH2 inh 3, PAFAH1B2 inh 6, IMP-1 inhibitor -4 and PAFAH1B3 inh 8.
Screening O=C(Nc1cccc(/C=C/c2ccccn2)c1)c1ccc(-n2cncn2)c([N+](=O)[O-])c1 returned pPAFAH FP inh 4, PAFAH2 inh -2, PAFAH1B2 inh -7 and PAFAH1B3 inh 1.
Screening O=C(c1ccccc1)N(c1ccccc1)c1ccccc1O returned PAFAH2 inh -3, PAFAH1B2 inh 21 and PAFAH1B3 inh 6.
For COc1ccc(CCNc2oc(-c3ccccc3OC)nc2C#N)cc1 the results were pPAFAH FP inh 9, VIM-2 inh 1, PAFAH2 inh 5, PAFAH1B2 inh 13, IMP-1 inhibitor -4 and PAFAH1B3 inh 12.
`S=c1[nH]nc(CCSCc2ccccc2)n1-c1ccccc1` gave pPAFAH FP inh 4, VIM-2 inh -2, PAFAH2 inh 11, PAFAH1B2 inh 28*, IMP-1 inhibitor -4 and PAFAH1B3 inh 8.
